Measurements as given in ChEMBL document CHEMBL1158477, “Synthesis, in vivo evaluation, and molecular modeling studies of new pyrazolo[5,1-c][1,2,4]benzotriazine 5-oxide derivatives. Identification of a bifunctional hydrogen bond area related to the inverse agonism” (J Med Chem, 2009).
Calls of active or inactive are those of the source. No cut-off for these calls is given here.

Assays:
Mus musculus [1] = assay: Effect on learning and memory process in CD1 albino mouse assessed as improvement in retention latency at 100 mg/kg, ip after 24 hrs by passive avoidance test; type: functional, organism-based; set-up: dose 100 mg/kg
Procedure, shortened: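 Male CD-1 mice treated ip 30 min before training in a step-through passive avoidance box, a lighted compartment joined to a dark one by a guillotine door. Training latency recorded, then retention latency 24 h later. Mean of 15-20 mice per group.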

Mus musculus [2] = assay: Effect on learning and memory process in CD1 albino mouse assessed as improvement in retention latency at 10 mg/kg, po after 24 hrs by passive avoidance test; type: functional, organism-based; set-up: dose 10 mg/kg
Procedure, shortened: (§1)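 Step-through passive avoidance in a two-compartment box (lit and dark compartments joined by a guillotine door). Male CD-1 mice dosed po (1% CMC) 30 min before training; retention tested 24 h later. Training and retention latencies recorded; mean ± SEM of 15-20 mice versus controls.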

Mus musculus [3] = assay: Anxiolytic activity in CD1 albino mouse at 10 mg/kg, po after 30 mins by light/dark box test; type: functional, organism-based; set-up: dose 10 mg/kg
Procedure, shortened: (§2)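 Male CD-1 mice (22-24 g) given test substance po in 1% CMC (10 mL/kg), tested 30 min later in a light/dark box. Transfers between compartments and time spent in the illuminated side were measured. Values are mean ± SEM of 15-20 mice; compared with controls.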

Mus musculus [4] = assay: Effect on motor coordination in CD1 albino mouse assessed as number of falls form rotarod at 10 mg/kg, po […] measured for 30 seconds after 30 mins of dosing by rotarod test; type: functional
Procedure, shortened: (§3)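 Rota-rod in male CD-1 mice with a pretest. Test substance given po in 1% CMC; falls from the rotating rod counted over 30 s, assessed 30 min after treatment.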

Mus musculus [5] = assay: Effect on explorative capacity in CD1 albino mouse assessed as curiosity-related number of head plugging activity on hole at 30 mg/kg, po after 30 mins by hole-board test; type: functional
Procedure, shortened: (§4)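 Hole-board test in male CD-1 mice: animals placed singly on the board and allowed to explore panel and holes. Test run 30 min after po dosing in 1% CMC (10 mL/kg). Hole entries (curiosity) and plane movements (spontaneous motility) counted; 10 mice per group, compared with CMC controls.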

Mus musculus [6] = assay: Anxiolytic activity in CD1 albino mouse at 30 mg/kg, po after 30 mins by light/dark box test in presence of flumazenil; type: functional, organism-based; set-up: dose 30 mg/kg
Procedure, shortened: (§5)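 Light/dark box in male CD-1 mice. Test substance given po in 1% CMC 30 min before the test, with flumazenil 100 mg/kg ip (saline) co-treatment. Transfers between compartments and time in the lit side recorded. Mean ± SEM of 15-20 mice.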

Mus musculus [7] = assay: Effect on motor coordination in CD1 albino mouse assessed as number of falls form rotarod at 3 mg/kg, po administered 60 mins before test measured for 30 seconds after 30 mins of drug infusion by rotarod test; type: functional; procedure, shortened: as §3
Mus musculus [8] = assay: Anticonvulsant activity against pentylenetetrazole-induced shock in CD1 albino mouse assessed as shock latency at 10 mg/kg, po preincubated for 30 mins before pentylenetetrazole challenge measured for 30 mins (RVb=253.1 +/- 13 seconds); type: functional
Mus musculus [9] = assay: Anxiolytic activity in CD1 albino mouse at 30 mg/kg, po after 30 mins by light/dark box test; type: functional, organism-based; set-up: dose 30 mg/kg; procedure, shortened: as §2
Mus musculus [10] = assay: Anxiolytic activity in CD1 albino mouse at 10 mg/kg, po after 30 mins by light/dark box test in presence of flumazenil; type: functional, organism-based; set-up: dose 10 mg/kg; procedure, shortened: as §5
Mus musculus [11] = assay: Anticonvulsant activity against pentylenetetrazole-induced convulsions in CD1 albino mouse assessed as convulsion latency at 30 mg/kg, po preincubated for 30 mins before pentylenetetrazole challenge measured for 30 mins (RVb=599 +/- 37.6 seconds); type: functional
Mus musculus [12] = assay: Effect on motor coordination in CD1 albino mouse assessed as number of falls form rotarod at 30 mg/kg, po […] measured for 30 seconds after 30 mins of drug infusion by rotarod test; type: functional; procedure, shortened: as §3
Mus musculus [13] = assay: Effect on explorative capacity in CD1 albino mouse assessed as curiosity-related number of head plugging activity on hole at 3 mg/kg, po after 30 mins by hole-board test; type: functional; procedure, shortened: as §4
Mus musculus [14] = assay: Effect on learning and memory process in CD1 albino mouse assessed as improvement in retention latency at 30 mg/kg, po after 24 hrs by passive avoidance test; type: functional, organism-based; set-up: dose 30 mg/kg; procedure, shortened: as §1
Mus musculus [15] = assay: Anticonvulsant activity against pentylenetetrazole-induced convulsions in CD1 albino mouse assessed as convulsion latency at 3 mg/kg, po preincubated for 30 mins before pentylenetetrazole challenge measured for 30 mins (RVb=599 +/- 37.6 seconds); type: functional
Mus musculus [16] = assay: Effect on ethanol-induced sleeping time in CD1 albino mouse assessed as increase in duration of loss of righting reflex at 10 mg/kg, po preincubated 30 mins before ethanol challenge; type: functional, organism-based; set-up: dose 10 mg/kg
Mus musculus [17] = assay: Effect on spontaneous motility in CD1 albino mouse assessed as number of movement on plane board at 30 mg/kg, po after 30 mins by hole-board test; type: functional; procedure, shortened: as §4
Mus musculus [18] = assay: Effect on ethanol-induced sleeping time in CD1 albino mouse assessed as reduction in duration of loss of righting reflex at 30 mg/kg, po preincubated 30 mins before ethanol challenge; type: functional, organism-based; set-up: dose 30 mg/kg
Mus musculus [19] = assay: Effect on ethanol-induced sleeping time in CD1 albino mouse assessed as increase in duration of loss of righting reflex at 3 mg/kg, po preincubated 30 mins before ethanol challenge; type: functional, organism-based; set-up: dose 3 mg/kg
Mus musculus [20] = assay: Effect on spontaneous motility in CD1 albino mouse assessed as number of movement on plane board at 3 mg/kg, po after 30 mins by hole-board test; type: functional; procedure, shortened: as §4
Mus musculus [21] = assay: Anticonvulsant activity against pentylenetetrazole-induced shock in CD1 albino mouse assessed as shock latency at 30 mg/kg, po preincubated for 30 mins before pentylenetetrazole challenge measured for 30 mins (RVb=253.1 +/- 13 seconds); type: functional
Mus musculus [22] = assay: Anxiolytic activity in CD1 albino mouse at 3 mg/kg, po after 30 mins by light/dark box test; type: functional, organism-based; set-up: dose 3 mg/kg; procedure, shortened: as §2
[23] = Displacement of [3H]flumazenil from GABAA/Benzodiazepine receptor in bovine brain; set-up: species or system Bos taurus
Procedure, shortened: (§6)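 Bovine brain membranes; displacement of specific [3H]flumazenil (Ro15-1788) binding. Percent inhibition measured at 10 μM; Ki determined only when inhibition at that concentration exceeded 80%. Ki given as mean ± SEM of five determinations.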

Mus musculus [24] = assay: Anticonvulsant activity against pentylenetetrazole-induced shock in CD1 albino mouse assessed as shock latency at 3 mg/kg, po preincubated for 30 mins before pentylenetetrazole challenge measured for 30 mins (RVb=253.1 +/- 13 seconds); type: functional
Mus musculus [25] = assay: Anticonvulsant activity against pentylenetetrazole-induced convulsions in CD1 albino mouse assessed as convulsion latency at 10 mg/kg, po preincubated for 30 mins before pentylenetetrazole challenge measured for 30 mins (RVb=599 +/- 37.6 seconds); type: functional
Mus musculus [26] = assay: Effect on spontaneous motility in CD1 albino mouse assessed as number of movement on plane board at 10 mg/kg, po after 30 mins by hole-board test; type: functional; procedure, shortened: as §4
Mus musculus [27] = assay: Effect on explorative capacity in CD1 albino mouse assessed as curiosity-related number of head plugging activity on hole at 10 mg/kg, po after 30 mins by hole-board test; type: functional; procedure, shortened: as §4
Bos taurus = organism: Bos taurus; assay: Displacement of [3H]flumazenil from GABAA/Benzodiazepine receptor in bovine brain at 10 uM; procedure, shortened: as §6
Mus musculus [28] = assay: Anxiogenic activity in CD1 albino mouse at 3 mg/kg, po after 30 mins by light/dark box test; type: functional, organism-based; set-up: dose 3 mg/kg; procedure, shortened: as §2
Mus musculus [29] = assay: Anxiogenic activity in CD1 albino mouse at 3 mg/kg, po after 30 mins by light/dark box test in presence of flumazenil; type: functional, organism-based; set-up: dose 3 mg/kg; procedure, shortened: as §5
Mus musculus [30] = assay: Effect on learning and memory process in CD1 albino mouse assessed as improvement in retention latency at 1 mg/kg, po after 24 hrs by passive avoidance test; type: functional, organism-based; set-up: dose 1 mg/kg; procedure, shortened: as §1
Mus musculus [31] = assay: Effect on learning and memory process in CD1 albino mouse assessed as improvement in retention latency at 3 mg/kg, po after 24 hrs by passive avoidance test; type: functional, organism-based; set-up: dose 3 mg/kg; procedure, shortened: as §1
Mus musculus [32] = assay: Anxiogenic activity in CD1 albino mouse at 30 mg/kg, po after 30 mins by light/dark box test; type: functional, organism-based; set-up: dose 30 mg/kg; procedure, shortened: as §2
Mus musculus [33] = assay: Anxiogenic activity in CD1 albino mouse at 10 mg/kg, po after 30 mins by light/dark box test; type: functional, organism-based; set-up: dose 10 mg/kg; procedure, shortened: as §2
Mus musculus [34] = assay: Anxiogenic activity in CD1 albino mouse at 1 mg/kg, po after 30 mins by light/dark box test; type: functional, organism-based; set-up: dose 1 mg/kg; procedure, shortened: as §2

| SMILES | Activity (Mus musculus [4]) | Activity (Mus musculus [7]) | Activity (Mus musculus [8]) [s] | Activity (Mus musculus [13]) | Activity (Mus musculus [15]) [s] | Activity (Mus musculus [16]) | Activity (Mus musculus [19]) | Activity (Mus musculus [20]) | Ki [23] [nM] | Activity (Mus musculus [24]) [s] | Activity (Mus musculus [25]) [s] | Activity (Mus musculus [26]) | Activity (Mus musculus [27]) | Activity (Bos taurus) [%] | other results |
| --- | --- | --- | --- | --- | --- | --- | --- | --- | --- | --- | --- | --- | --- | --- | --- |
| CCOC(=O)c1ncn2c1CN(C)C(=O)c1cc(F)ccc1-2 | – | – | – | – | – | – | – | – | – | – | – | – | – | – | Activity (Mus musculus [1]): Active |
| [O-][n+]1nc2c(I)cnn2c2cc(OCc3ccccc3)ccc21 | 2.2 | 1.5 | 266.1 | 29 | 380.2 | inactive | inactive | 54.3 | 1.1 | 375 | 360.8 | 66.9 | 22.7 | > 80 | Activity (Mus musculus [2]): Active; Activity (Mus musculus [3]): Active; Activity (Mus musculus [5]): 28.7; Activity (Mus musculus [6]): inactive; Activity (Mus musculus [9]): Active; Activity (Mus musculus [10]): inactive; Activity (Mus musculus [11]): 479.7 s; Activity (Mus musculus [12]): 1.7; Activity (Mus musculus [14]): Active; Activity (Mus musculus [17]): 54.5; Activity (Mus musculus [18]): Active; Activity (Mus musculus [21]): 354 s; Activity (Mus musculus [22]): Active |
| [O-][n+]1nc2c(I)cnn2c2cc(Oc3ccccc3)ccc21 | 0.6 | 0.9 | 243.6 | 38 | 516.1 | Active | Active | 73.2 | 8.6 | 264.7 | 345.5 | 63.8 | 39.8 | > 80 | Activity (Mus musculus [28]): Active; Activity (Mus musculus [29]): inactive; Activity (Mus musculus [30]): Active; Activity (Mus musculus [31]): Active; Activity (Mus musculus [32]): Active; Activity (Mus musculus [33]): Active; Activity (Mus musculus [34]): Active |
